Laboratory results published in ChEMBL document CHEMBL3098075, “Lipoic acid analogs with enhanced pharmacological activity” (2014).
Residues, ends and D or L forms follow the SMILES beside them.

The molecules below were run on Rattus norvegicus (assay: Cardioprotective activity in Sprague-Dawley rat model of myocardial ischemia-reperfusion injury assessed as reduction in MI/AR ratio at 1 to 10 mg/kg, iv bolus administered 15 mins prior to 30 mins LCX ligation by TTC staining-based fluorescence microscopy relative to placebo control). Settings: dose mg/kg 1-10.
Format: functional, Myocardium
Set-up: scale not given: the % may be the effect or the level left
Outline: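 Anaesthetised animals underwent thoracotomy and pericardotomy, then LCX coronary ligation for 30 min followed by reperfusion. Agent was given in isotonic saline (pH-neutralised with NaOH, 285 mOsm), 1 mL/kg, before ligation. Fluorescent microspheres injected into the LV cavity during ischemia marked the area at risk. Hearts were excised after 24 h and cut into five 2 mm slices stained with 1% TTC. The MI/AR ratio was compared with placebo by Student's t-test.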

Row | Molecule | Activity [%]
1 | NC(=O)CC[C@H](NC(=O)CCCC[C@@H]1CCSS1)C(=O)NCC(=O)O | 17
2 | O=C(O)CNC(=O)[C@H](CC(=O)O)NC(=O)CCCC[C@@H]1CCSS1 | 28
3 | C[C@H](NC(=O)[C@H](Cc1ccc(O)cc1)NC(=O)CCCC[C@@H]1CCSS1)C(=O)O | 31
4 | O=C(O)CC[C@H](NC(=O)CCCC[C@@H]1CCSS1)C(=O)NCCS(=O)(=O)O | 33
5 | C[C@H](NC(=O)CCCC[C@@H]1CCSS1)C(=O)N[C@@H](CCC(=O)O)C(=O)O | 24
6 | O=C(CCCC[C@@H]1CCSS1)N[C@@H](Cc1ccc(C(=O)O)cc1)C(=O)O | 26
7 | O=C(CCCC[C@@H]1CCSS1)N[C@@H](Cc1ccc(O)cc1)C(=O)O | 29
8 | O=C(CCCC[C@@H]1CCSS1)NC(CF)C(=O)O (some centres undefined) | 10
9 | O=C(O)CC[C@H](NC(=O)CCCC[C@@H]1CCSS1)C(=O)O | 33
10 | O=C(CCCC[C@@H]1CCSS1)N[C@@H](CS(=O)(=O)O)C(=O)O | 30
11 | O=C(O)CN(CC(=O)O)C(=O)CCCC[C@@H]1CCSS1 | 21
12 | O=C(O)CCNC(=O)CCCC[C@@H]1CCSS1 | 39
13 | O=C(CCCC[C@@H]1CCSS1)NCCS(=O)(=O)O | 45
14 | O=C(CCCC[C@@H]1CCSS1)NCCOS(=O)(=O)O | 30
15 | O=C(CCCC[C@@H]1CCSS1)NCCP(=O)(O)O | 53
16 | O=C(CCCC[C@@H]1CCSS1)NCCOP(=O)(O)O | 47
17 | O=C(CCCC[C@@H]1CCSS1)Nc1ccc(C(=O)O)cc1 | 22
18 | O=C(CCCC[C@@H]1CCSS1)Nc1cccc(S(=O)(=O)O)c1 | 33
19 | O=C(CCCC[C@@H]1CCSS1)Nc1ccc(S(=O)(=O)O)cc1 | 44
20 | CC(=O)N[C@@H](CCC(=O)O)C(=O)N[C@@H](C)C(=O)N[C@@H](CCC(=O)O)C(=O)N[C@@H](C)C(=O)O (Ac-EAEA-OH) | 23
21 | CC(=O)N[C@@H](CCC(=O)O)C(=O)N[C@@H](C)C(=O)O (Ac-Glu-Ala-OH) | 23
22 | C[C@H](NC(=O)[C@H](CCC(=O)O)NC(=O)CCCC[C@@H]1CCSS1)C(=O)O [CMX-2043] | 31
23 | O=C(O)CCCC[C@@H]1CCSS1 [THIOCTIC ACID] | 19
24 | Ac-EAEAEGA-OH | 17
